RAD52 anneal inh = inhibitors of human RAD52 DNA annealing. inhibition, % at 18.7 µM. recombinant RAD52 DNA annealing, FRET fluorescence. 360,000 tested, 0.46% active. P43351. AID 651710;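 active = every replicate showing at least 50% inhibition; inconclusive = mean inhibition at least 50% but not in every replicate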
RAD54 inh = blocks human RAD54 Holliday junction branch migration | inhibition, % at 10.4 µM | 360,000 tested, 0.14% active | Q92698 | FAM/BHQ fluorescence | AID 602329;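 active = mean normalized replicate activity at least 40 and at least half of replicates scoring 40 or more; inconclusive = only one of the two criteria met; inactive = mean below 40 and under half of replicates reaching 40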;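 note: 0% = median of neutral control wells and 100% = median of positive control wells; inhibitors cause a drop in the FAM fluorescence signal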
N-glyco inh = N-linked glycosylation inhibition; 360,000 tested, 0.23% active; D54 ERlucT glycosylation luciferase reporter, 24 h; percent of 100 nM tunicamycin response; reporter increase, % at 12.5 µM;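 active = mean luciferase reporter signal, scaled so untreated is 0 and the glycosylation-blocking control 100, at or above a set limit in every replicate; inconclusive = mean reaches the limit but not every replicate does; inactive = mean below the limit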;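 note: luciferase carries N-glycosylation sites so blocking glycosylation raises the light; 0% = median of neutral control wells and 100% = median of 100 nM tunicamycin wells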
FN deposit inh = fibronectin deposition inhibition | inhibition, % at 12.6 µM | AID 743247 | 350,000 tested, 0.086% active | AH1F fibroblasts, Alexa488-fibronectin deposition fluorescence, overnight;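 active = mean inhibition across replicates of 30% or more, regardless of how many single replicates reach that level; inconclusive = mean under 30% yet at least half of replicates reach 30%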;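 note: positive control wells lacked labelled fibronectin entirely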
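Schedule: 1 h cell adhesion before compound, then overnight fibronectin incubation; test system: AH1F fibroblast monolayer depositing Alexa488-labelled fibronectin into matrix; quantity: 10000 AH1F cells per well; probe or stimulus: fluorescent fibronectin at 24 nM final; signal: fluorescence, ex 485 nm, em 525 nm; evaluation: percent inhibition as loss of matrix-bound fibronectin fluorescence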
AF4-AF9 inh = MLL-AF4/AF9 protein interaction inhibition. P42568. 350,000 tested, 0.47% active. inhibition, % at 10 µM. AID 651704. AlphaScreen, biotin-AF4 peptide binding to FLAG-AF9;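 active = every replicate reaching a set inhibition limit, whatever the replicate mean, cut at about 25% in these data; inconclusive = mean inhibition reaches that limit but some replicates miss it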;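 note: 0% = plate neutral control median and 100% = total signal loss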
Target sequence (P42568 whole entry, looked up): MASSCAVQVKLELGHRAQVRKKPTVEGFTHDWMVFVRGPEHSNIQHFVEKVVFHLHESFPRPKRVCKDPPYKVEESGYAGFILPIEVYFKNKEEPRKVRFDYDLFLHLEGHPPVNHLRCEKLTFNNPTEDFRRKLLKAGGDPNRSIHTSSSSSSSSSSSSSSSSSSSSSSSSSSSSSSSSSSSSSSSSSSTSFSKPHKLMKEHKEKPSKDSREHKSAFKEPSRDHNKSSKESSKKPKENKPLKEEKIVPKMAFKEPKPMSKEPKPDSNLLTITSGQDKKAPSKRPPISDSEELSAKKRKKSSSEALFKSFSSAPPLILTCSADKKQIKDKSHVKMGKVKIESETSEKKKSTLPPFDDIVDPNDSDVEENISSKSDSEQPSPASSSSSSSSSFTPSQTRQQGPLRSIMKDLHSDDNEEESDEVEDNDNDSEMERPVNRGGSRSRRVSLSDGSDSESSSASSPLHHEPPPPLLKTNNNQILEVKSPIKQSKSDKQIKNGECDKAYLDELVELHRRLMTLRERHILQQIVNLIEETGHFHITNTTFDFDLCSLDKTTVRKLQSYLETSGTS
RAD52 DNA ctr = DNA binding artifact in RAD52 counter-screen | shares compounds with RAD52 anneal inh | Salmon sperm DNA/acridine orange FP displacement | AC50, µM | 1,000 tested, 8% active | AID 652128;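 active = fitted half-maximal concentration for signal loss at or below twice the highest dose tested, in every separate run, actives reach about 64 µM in these data; inconclusive = runs disagree, or flat partial signal loss, or poor fit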
* marks the source's active call; other numbers are inactive results. Hits are enriched below; roughly 0.92% of the tested compounds scored in any of these assays.

How did N=C(N)c1ccc(N=Nc2c(O)ccc3c2[nH]c2ccccc23)cc1 do in these assays?
RAD52 anneal inh: 102*; N-glyco inh: -12; FN deposit inh: 3; AF4-AF9 inh: 32*; RAD52 DNA ctr: inactive

How did C[n+]1c2n(c3ccccc31)N=C(c1cc(C(C)(C)C)c(O)c(C(C)(C)C)c1)CS2 do in these assays?
RAD52 anneal inh: 60*; N-glyco inh: 12; AF4-AF9 inh: 27*; RAD52 DNA ctr: inactive

How did Cc1cc(N2CCOCC2)nc2ccc(NC(=S)NC(C)C)cc12 do in these assays?
RAD52 anneal inh: 53*; RAD54 inh: 8; N-glyco inh: 3; FN deposit inh: 2; AF4-AF9 inh: 3; RAD52 DNA ctr: inactive

How did O=C(c1cccnc1)N1C[C@H]2[C@@H](c3ccccc31)[C@@H](CO)N2CC1CCCCC1 do in these assays?
RAD52 anneal inh: -11; RAD54 inh: -11; AF4-AF9 inh: 0

How did CCN(CC)CCN(C(=O)c1cccc(N2C(=O)CCC2=O)c1)c1nc2cc3c(cc2s1)OCO3 do in these assays?
RAD52 anneal inh: 5; RAD54 inh: 38; N-glyco inh: 1; FN deposit inh: 8; AF4-AF9 inh: 3

Results for CN(C)CCCNc1oc(/C=C/c2cccs2)nc1S(=O)(=O)c1ccccc1 ?
RAD52 anneal inh: 52*; RAD54 inh: 5; N-glyco inh: -5; FN deposit inh: -2; AF4-AF9 inh: 1; RAD52 DNA ctr: inactive

Results for CN(C)CCN(C(=O)c1ccc2ccccc2c1)c1nc2cc3c(cc2s1)OCO3 ?
RAD52 anneal inh: 67*; RAD54 inh: 33; N-glyco inh: -4; FN deposit inh: 0; AF4-AF9 inh: inconclusive; RAD52 DNA ctr: inactive

What do the screens show for `Cc1ccc(C2(CCNS(=O)(=O)c3ccc(C)cc3)CCOC(C(C)C)C2)cc1` (centres undefined)?
N-glyco inh: -8

Results for O=C(C[C@@H]1CC[C@H](NC(=O)c2ccc3c(c2)OCO3)[C@H](CO)O1)NCc1ccc(Cl)cc1 ?
RAD52 anneal inh: 10; RAD54 inh: -1; AF4-AF9 inh: 0

What do the screens show for `CC(C)C(=O)Nc1ccc2c(c1)C(=O)N(C)[C@@H]1CC[C@H](CC(=O)N[C@H](C)c3ccccc3)O[C@H]1CO2`?
RAD54 inh: 9; FN deposit inh: -22

How did COc1ccc(/C=N/Nc2cc(C)nc3c(C)cccc23)cc1 do in these assays?
RAD52 anneal inh: 80*; RAD54 inh: 61*; N-glyco inh: 5; FN deposit inh: 6; AF4-AF9 inh: 14; RAD52 DNA ctr: inconclusive

Results for CCOc1ccc2[nH]c3c(c2c1)CNCC3 ?
RAD52 anneal inh: 55*; RAD54 inh: 25; N-glyco inh: 2; FN deposit inh: -8; AF4-AF9 inh: 21; RAD52 DNA ctr: inactive

How did O=C(C[C@@H]1CC[C@@H]2[C@H](COC[C@@H](O)CN2S(=O)(=O)c2ccccc2)O1)NCCN1CCCC1 do in these assays?
RAD52 anneal inh: 0; FN deposit inh: -1; AF4-AF9 inh: -3

What do the screens show for `C[C@@H]1CN([C@@H](C)CO)C(=O)c2cc(NC(=O)Nc3cccc4ccccc34)ccc2O[C@@H](C)CCCCO[C@H]1CN(C)S(=O)(=O)c1cccs1`?
RAD54 inh: 0

How did OCCN1CCN(CCCN2c3ccccc3Sc3ccc(C(F)(F)F)cc32)CC1 do in these assays?
RAD52 anneal inh: 56*; RAD54 inh: inconclusive; N-glyco inh: -1; FN deposit inh: -8; AF4-AF9 inh: 18; RAD52 DNA ctr: inactive

Results for CCCCCCCCCCCCCCCC(O)C[N+](C)(C)CCO (centres undefined) ?
RAD52 anneal inh: 80*; N-glyco inh: -10; FN deposit inh: 4; AF4-AF9 inh: 3; RAD52 DNA ctr: 35µM*

What do the screens show for `Oc1ccccc1Oc1c(F)c(F)nc(N2CCCC2)c1F`?
RAD52 anneal inh: 0; RAD54 inh: 7; N-glyco inh: -1; AF4-AF9 inh: 1

Results for CN(C)CCNC(=O)c1csc(Nc2cccc3ccccc23)n1 ?
RAD52 anneal inh: 51*; RAD54 inh: 12; N-glyco inh: -5; FN deposit inh: -3; AF4-AF9 inh: 15; RAD52 DNA ctr: inactive

What do the screens show for `CCN(CC)CCNc1nc(-c2cccs2)c(CC(=O)O)s1`?
RAD52 anneal inh: 88*; RAD54 inh: -2; N-glyco inh: 1; FN deposit inh: -1; AF4-AF9 inh: 7; RAD52 DNA ctr: inactive

How did CC[n+]1ccc(/C=C/c2ccc(N(C)C)cc2)c2ccccc21 do in these assays?
RAD52 anneal inh: 60*; N-glyco inh: inconclusive; FN deposit inh: -21; AF4-AF9 inh: 73*; RAD52 DNA ctr: 13µM*

How did CN(C)c1ccc(/C=N/n2c(C3CCCCC3)n[nH]c2=S)cc1 do in these assays?
RAD52 anneal inh: 97*; RAD54 inh: -14; N-glyco inh: -5; FN deposit inh: 10; AF4-AF9 inh: -3; RAD52 DNA ctr: inactive

How did O=C(O)C[C@@H]1C=C[C@H](NC(=O)CCN2CCCCC2)[C@@H](CO)O1 do in these assays?
RAD52 anneal inh: 1; FN deposit inh: -9; AF4-AF9 inh: -20

What do the screens show for `CCOC(=O)c1cc(NC(=O)N(C(C)C)C2CCCCC2)c(C)nc1C`?
RAD52 anneal inh: 96*; RAD54 inh: -10; N-glyco inh: 1; FN deposit inh: 0; AF4-AF9 inh: -5; RAD52 DNA ctr: inactive

How did O=C(Cc1ccccc1)N1CC(=O)N2[C@H](C1)[C@H](c1ccc(C#CCc3ccccc3)cc1)[C@@H]2CO do in these assays?
RAD52 anneal inh: -17; AF4-AF9 inh: 0

How did Cc1cccc(/C=C/c2onc(C)c2[N+](=O)[O-])n1 do in these assays?
RAD52 anneal inh: -6; FN deposit inh: -1; AF4-AF9 inh: 9

What do the screens show for `CN(C)C(=O)C[C@H]1CC[C@H]2[C@@H](COC[C@H](O)CN2CC2CC2)O1`?
RAD52 anneal inh: -20; RAD54 inh: -3; FN deposit inh: -2; AF4-AF9 inh: -3

How did CSc1ccc2c(c1)C(N1CCN(C)CC1)Cc1ccccc1S2 (centres undefined) do in these assays?
RAD52 anneal inh: 52*; RAD54 inh: 19; N-glyco inh: 2; FN deposit inh: -1; AF4-AF9 inh: 19; RAD52 DNA ctr: inactive

Source: PubChem (Broad Institute)
